Experiments:
[1] = system: Ramos; experiment: Cytotoxicity against human Ramos cells after 4 hrs by MTT assay; format: functional, cell-based
Method in brief: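 Ramos Burkitt's lymphoma cells, kept in suspension in RPMI 1640 with 10% FBS, were seeded at 4 × 10^5 cells/ml in serum-free RPMI 1640. Compounds in RPMI-1640 were added immediately, then 4 h at 37 °C, 5% CO2. MTT was added for a further 2 h, formazan dissolved in acidic isopropanol (0.04 N HCl), and A590 read. Survival was calculated against untreated medium control; 1% Triton X-100 served as positive control.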

[2] = system: MRC5; experiment: Cytotoxicity against human MRC5 cells after 4 hrs by MTT assay; format: cell-based; conditions: MRC5, 4 h
Method in brief: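 MRC-5 embryonic lung fibroblast monolayers in MEM with 10% FBS were seeded at 1 × 10^5 cells/ml, grown overnight, then medium was replaced with compound solution. Exposure was 4 h at 37 °C, 5% CO2, then MTT for 2 h. Formazan was dissolved in acidic isopropanol (0.04 N HCl) and absorbance read at 590 nm. Background-corrected viability was taken relative to medium-only control, with Triton X-100 as positive control.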

[3] = system: Ramos; experiment: Selectivity index, ratio of EC50 for human RBC to IC50 for human Ramos cells; format: functional
Method in brief: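 Ramos IC50 came from a 4 h MTT assay: cells at 4 × 10^5 cells/ml in serum-free RPMI-1640, compounds added at once, 37 °C, 2 h MTT, read at 590 nm. RBC EC50 came from hemoglobin release at 405 nm: 1% v/v washed human erythrocytes in PBS, 1 h at 37 °C, Triton X-100 reference. SI = RBC EC50 / Ramos IC50.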

[4] = system: Ramos; experiment: Selectivity index, ratio of EC50 for human MRC5 cells to IC50 for human Ramos cells; format: functional
Method in brief: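 Ramos cells were seeded at 4 × 10^5 cells/ml in serum-free RPMI-1640, and compounds in RPMI-1640 were added at once. MRC-5 fibroblasts were seeded at 1 × 10^5 cells/ml in MEM with 10% FBS, grown overnight, and the medium was then replaced with compound. Both were incubated 4 h at 37 °C, 5% CO2, then given MTT for 2 h. Formazan was dissolved in acidic isopropanol and read at 590 nm. Survival was expressed relative to the untreated medium control. SI = MRC-5 EC50 / Ramos IC50.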

[5] = Hemolytic activity in human RBC assessed as hemoglobin release; format: ADME, cell-based, Erythrocyte
Method in brief: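 Heparinized human blood was washed three times in PBS pre-warmed to 37 °C to remove plasma. Compounds were dissolved in PBS and mixed with the RBCs to a final 1% v/v erythrocytes. Samples were incubated for 1 h at 37 °C with agitation, then centrifuged. Hemoglobin release was read at 405 nm, relative to 0.1% v/v Triton X-100 (positive control) and PBS (negative control).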

[6] = Homo sapiens, Erythrocyte, read-out: EC50

Row | SMILES | IC50 [1] | EC50 [2] | Selectivity Index [3] | Selectivity Index [4] | EC50 ([5]; erythrocyte) | EC50 [5, 6]
1 | NCCNC(=O)C(CN)(Cc1ccc(C(F)(F)F)cc1)Cc1ccc(C(F)(F)F)cc1 | 7.1 µM | 17.8 µM | 60 | 2.5 |  | 
2 | CN(C)CCNC(=O)C(CN)(Cc1ccc(C(C)(C)C)cc1)Cc1ccc(C(C)(C)C)cc1 | 28 µM | 49 µM | 9.8 | 1.8 |  | 
3 | N=C(N)NCCCNC(=O)C(CNC(=N)N)(Cc1ccc2ccccc2c1)Cc1ccc2ccccc2c1 | 79 µM | 760 µM |  | 9.6 | ND(Insoluble) | 
4 | CN(C)CCNC(=O)C(CN)(Cc1ccc(C(F)(F)F)cc1)Cc1ccc(C(F)(F)F)cc1 | 11.4 µM | 47 µM | 41 | 4.1 |  | 
5 | CN(C)CCN1CCN(C(=O)C(CN)(Cc2ccc(C(C)(C)C)cc2)Cc2ccc(C(C)(C)C)cc2)CC1 | 5.2 µM | 12 µM | 65 | 2.3 |  | 337 µM
6 | CC(C)(C)c1ccc(CC(CN)(Cc2ccc(C(C)(C)C)cc2)C(=O)N[C@@H](CCCNC(=N)N)C(N)=O)cc1 | 136 µM | 158 µM | >4.8 | 1.2 |  | > 654 µM
7 | NCCCNC(=O)C(CN)(Cc1ccc2ccccc2c1)Cc1ccc2ccccc2c1 | 4.3 µM | 6.6 µM | 104 | 1.5 |  | 447 µM
8 | CN(C)CCOC(=O)C(CN)(Cc1ccc(C(C)(C)C)cc1)Cc1ccc(C(C)(C)C)cc1 | 31 µM | 90 µM | 1.7 | 2.9 |  | 52 µM
9 | N=C(N)NCCCNC(=O)C(CNC(=N)N)(Cc1ccc(C(F)(F)F)cc1)Cc1ccc(C(F)(F)F)cc1 | 78 µM | 171 µM |  | 2.2 | ND(Insoluble) | 
10 | CC(C)(C)c1ccc(CC(CN)(Cc2ccc(C(C)(C)C)cc2)C(=O)NCCCN)cc1 | 14.4 µM | 35 µM | 17.6 | 2.4 |  | 254 µM
11 | CN(C)CCOC(=O)C(CN)(Cc1ccc2ccccc2c1)Cc1ccc2ccccc2c1 | 3.1 µM | 12.7 µM | 148 | 4.1 |  | 458 µM
12 | N=C(N)NCCC[C@H](NC(=O)C(CN)(Cc1ccc2ccccc2c1)Cc1ccc2ccccc2c1)C(N)=O | 107 µM | 552 µM | 4 | 5.2 |  | 425 µM
13 | CN(C)CCOC(=O)C(CN)(Cc1ccc(C(F)(F)F)cc1)Cc1ccc(C(F)(F)F)cc1 | 2.3 µM | 8.2 µM | 190 | 3.6 |  | 437 µM
14 | CN(C)CCN1CCN(C(=O)C(CN)(Cc2ccc3ccccc3c2)Cc2ccc3ccccc3c2)CC1 | 7.2 µM | 18.5 µM | 57 | 2.6 |  | 409 µM
15 | N=C(N)NCCC[C@H](NC(=O)C(CN)(Cc1ccc(C(F)(F)F)cc1)Cc1ccc(C(F)(F)F)cc1)C(N)=O | > 254 µM | > 634 µM |  |  |  | 990 µM
16 | NCCCNC(=O)C(CN)(Cc1ccc(C(F)(F)F)cc1)Cc1ccc(C(F)(F)F)cc1 | 11 µM | 30 µM | 72 | 2.8 |  | 790 µM
17 | CN(C)CCNC(=O)C(CN)(Cc1ccc2ccccc2c1)Cc1ccc2ccccc2c1 | 6.6 µM | 4.9 µM | 33 | 0.7 |  | 217 µM
18 | CN1CCN(C(=O)C(CN)(Cc2ccc(C(C)(C)C)cc2)Cc2ccc(C(C)(C)C)cc2)CC1 | 6.1 µM | 16.6 µM | 57 | 2.7 |  | 349 µM
19 | CC(C)(C)c1ccc(CC(CN)(Cc2ccc(C(C)(C)C)cc2)C(=O)NCCN)cc1 | 10.6 µM | 6.1 µM | 1.7 | 0.6 |  | 18 µM
20 | CN1CCN(C(=O)C(CN)(Cc2ccc(C(F)(F)F)cc2)Cc2ccc(C(F)(F)F)cc2)CC1 | 27 µM | 182 µM | 19.6 | 6.7 |  | 526 µM
21 | CN1CCN(C(=O)C(CN)(Cc2ccc3ccccc3c2)Cc2ccc3ccccc3c2)CC1 | 14 µM | 41 µM | 22 | 2.9 |  | 
22 | CC(C)(C)c1ccc(CC(CNC(=N)N)(Cc2ccc(C(C)(C)C)cc2)C(=O)NCCCNC(=N)N)cc1 | 63 µM | 64 µM |  | 1 | ND(Insoluble) | 
23 | CN(C)CCN1CCN(C(=O)C(CN)(Cc2ccc(C(F)(F)F)cc2)Cc2ccc(C(F)(F)F)cc2)CC1 | 19 µM | 69 µM | 58 | 3.6 |  | 1120 µM
